Data as given in PubChem BioAssay AID617 (SRMLSC, 2007).

tested on: E. coli BW25113 ΔtolC growth inhibition, OD615; assay: growth inhibitors of E. coli tolC mutant, dose response, strain BW25113 ΔtolC::kan (AID 617)
Summary of the method: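 Test system: E. coli BW25113 ΔtolC::kan bacteria / Buffer or medium: kanamycin-containing LB broth, 50 µg/mL / Compound: serial dilution series of compound / Incubation: bacterial growth with compound for 20 h, 37 °C / Measured by: OD615 / Read-out basis: growth-inhibition IC50 from four-parameter logistic curve, bounds set to 0% and 100%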

Row | Structure (SMILES) | IC50
1 | CCOC(=O)c1c(C)oc2ccc(NS(=O)(=O)c3ccc4c5c(cccc35)C(=O)N4)cc12 | 16.3 µM
2 | CCCN(CCC)c1nc(NC2CCN(C(=O)OCC)CC2)nc(OC)n1 | 12.4 µM
3 | CC(=O)c1ccccc1OCC(O)CN1CCN(C(c2ccccc2)c2ccccc2)CC1 (stereo not given) | 14.1 µM
4 | N#CC1=C(SCC(=O)c2cc3ccccc3oc2=O)NC(=O)C(C#N)C12CCCC2 (stereo not given) | 12.7 µM
5 | CCn1cc(C(=O)NCc2ccc3c(c2)OCO3)c(=O)c2cc(F)c(N3CCN(C)CC3)cc21 | 2.8 µM
6 | Cc1ccc2oc(C(=O)NCc3ccc4c(c3)OCO4)c(C)c2c1 | 11.1 µM
7 | CCOC(=O)c1c(-c2ccccc2)nnn1-c1nc(OCC)nc(N2CCCCC2)n1 | 20.7 µM
8 | CCc1nnc(NC(=O)c2cccc(C(=O)Nc3nnc(CC)s3)n2)s1 | 2.16 µM
9 | O=C1[C@H]2[C@@H](C(=O)N1c1cc(Cl)cc(Cl)c1)[C@]1(C(=O)Nc3ccccc31)N1CCC[C@@H]21 | 10.1 µM
10 | c1ccc(-c2nc(N3CCCCCC3)c3ccccc3n2)nc1 | 1.68 µM
11 | c1ccc2c(c1)oc1c(N3CCN(Cc4ccc5c(c4)OCO5)CC3)ncnc12 | 10.9 µM
12 | Clc1cccc(-c2nc3nc4ccccc4nc3n2Cc2ccco2)c1 | 15 µM
13 | COc1ccccc1N1CCN(C(=O)c2cc(-c3cccc(Cl)c3)on2)CC1 | 12.9 µM
14 | COc1ccccc1-c1cc(C(=O)NC(C)c2ccccc2)no1 (stereo not given) | 37.7 µM
15 | O=C(CSc1nc(O)c(C2CCCCC2)c(=O)[nH]1)Nc1ccc(Cl)cc1 | 8.66 µM
16 | Cc1ccc(C)c(N2CCN(C(=O)c3ccccc3Br)CC2)c1 | 11.2 µM
17 | O=C(Nc1nc2ccccc2n1CCOc1ccc(Cl)cc1)c1ccco1 | 25.2 µM
18 | Cc1cccc(N=c2oc3cc(O)ccc3cc2C(N)=O)c1 | 23 µM
19 | CN(c1ccccc1C(=O)Nc1ccc(S(=O)(=O)N2CCCCC2)cc1)S(C)(=O)=O | 7.39 µM
20 | Fc1cccc(-c2cc3nc4c(c(N5CCOCC5)n3n2)CCCC4)c1 | 18.4 µM
21 | Cc1cc(C)c(O)c(-c2cc(C(=O)Nc3ccc(S(=O)(=O)N4CCOCC4)cc3)[nH]n2)c1 | 6.03 µM
22 | COC(=O)c1ccc(C2c3c(n[nH]c3C)C(=O)N2c2ccc(C)cc2)cc1 (stereo not given) | 4.38 µM

Row | Structure (SMILES) | IC50
23 | CCN1/C(=C(\O)c2ccccc2)C(=O)c2ccccc2S1(=O)=O | 4.56 µM
24 | CC(=O)Nc1cccc(NC(=O)CSc2ncc(-c3ccc(Cl)cc3)n2Cc2ccco2)c1 | 2.99 µM
25 | Cn1c(Oc2ccccc2NCc2cc(Br)ccc2O)cc(=O)n(C)c1=O | 4.08 µM
26 | O=C(Nc1cnn(Cc2ccc(Cl)cc2Cl)c1)c1noc2c1CCCC2 | 8.39 µM
27 | CCOC(=O)c1ccc(N2C(=O)c3n[nH]c(C)c3C2c2ccc(OC)cc2OC)cc1 (stereo not given) | 16.8 µM
28 | Cn1cccc1C(=O)Nc1nc(-c2ccccn2)cs1 | 2.42 µM
29 | CC(C)COC(=O)NCCOC(=O)Nc1cccc(Cl)c1 | 19.6 µM
30 | O=C(c1ccco1)N1CCN(c2ncnc3c2[nH]c2ccc(Br)cc23)CC1 | 44.5 µM
31 | Clc1ccc(Cl)c(-c2nn3c(COc4ccccc4)nnc3s2)c1 | 0.78 µM
32 | CCOC(=O)Nc1ccc2c(c1)N(C(=O)N1CCN(C)CC1)c1ccccc1S2 | 36.9 µM
33 | COc1ccc(OC)c(S(=O)(=O)N2CCN(c3c(C)cccc3C)CC2)c1 | 15.6 µM
34 | Cc1ccc(C(C(=O)NC2CCCC2)N(Cc2cccs2)C(=O)CNC(=O)c2cccs2)o1 (stereo not given) | 22.3 µM
35 | O=S(=O)(Nc1cccc2ncccc12)c1cccs1 | 5.24 µM
36 | COc1cccc(NC(=O)N2CCN(c3cccc(C)c3C)CC2)c1 | 13.4 µM
37 | CCc1nc2ccccc2c(=O)n1NC(=O)c1c(O)c2cccc3c2n(c1=O)CCC3 | 12.2 µM
38 | Cc1cc(C)c2cc(CN(CCO)C(c3nnnn3Cc3ccc(F)cc3)C(C)C)c(=O)[nH]c2c1 (stereo not given) | 21.7 µM
39 | O=S(=O)(Nc1nc2ccccc2nc1NCc1ccco1)c1ccc(Cl)cc1 | 4.77 µM
40 | Cc1onc(-c2ccccc2)c1C(=O)Nc1nnc(N(C)Cc2ccccc2)s1 | 23.9 µM
41 | CCOC(=O)c1c(NC(=O)CN(CC)CC)sc2c1CCC2 | 13.8 µM
42 | COc1cccc(-c2nnc(NC(=O)c3ccc(S(=O)(=O)N4CCOCC4)cc3)o2)c1 | 0.99 µM
43 | CCOc1ccc(S(=O)(=O)Nc2cccc(Cl)c2)cc1 | 4.98 µM
44 | CCCCNC(=O)c1sc(=S)n2c1[nH]c(=O)c1ccccc12 | 0.54 µM

Row | Structure (SMILES) | IC50
45 | COc1ccccc1-c1nnc2sc(COc3ccc(Cl)cc3)nn12 | 16.4 µM
46 | COc1ccccc1OCCSc1nnnn1-c1ccc(C)cc1 | 18.9 µM
47 | CN(C)C1(c2nnnn2CCOC(=O)Nc2ccc(Cl)cc2)CCCCC1 | 8.24 µM
48 | CC(C)C1O/C(=N/C(=O)Nc2ccc(Cl)c(Cl)c2)NC1=O (stereo not given) | 2.07 µM
49 | Cc1sc2nc(CN(Cc3cccs3)C(=O)NC3CCCCC3)[nH]c(=O)c2c1C | 6.91 µM
50 | N#CC(C#N)=c1ccc2c(c1)N1C3=C(CCCC3)CC3CCCCC31N=2 (stereo not given) | 75.6 µM
51 | Cc1ccc2c(c1)c1c(n2CC(O)Cn2c(C)nc3ccccc32)/C(=N\O)CCC1 (stereo not given) | 26.1 µM
52 | COc1ccc(S(=O)(=O)N(Cc2cccs2)C2CCCC2)cc1 | 8.13 µM
53 | COc1ccccc1C1SCCN1S(=O)(=O)c1cccc(C(F)(F)F)c1 (stereo not given) | 16.4 µM
54 | COc1ccc(-n2c(C)cc(C(=O)COC(=O)Cn3cnc4ccccc43)c2C)cc1 | 3.33 µM
55 | COc1ccccc1C1CC(c2ccc(Cl)cc2)Nc2ncnn21 (stereo not given) | 15.1 µM
56 | Cc1ccc2nc(NC(=O)CNS(=O)(=O)c3ccc(Br)s3)sc2c1 | 47.7 µM
57 | O=C(Nc1nnc(-c2ccc(Cl)cc2)o1)c1ccccc1Br | 0.4 µM
58 | CC1=CC(C)(C)N2C(=O)C3(SCC(=O)N3c3ccc(O)cc3)c3cc(C)cc1c32 (stereo not given) | 11.8 µM
59 | COc1ccc(CNC(=O)c2cc(-c3ccccc3OC)on2)cc1 | 56 µM
60 | Cc1ccccc1CSc1nc2n(n1)C(c1cccs1)C1=C(CCCC1=O)N2 (stereo not given) | 8.42 µM
61 | CC1(C)COCN1S(=O)(=O)c1ccc(C(=O)Nc2nnc(-c3ccc(Cl)s3)o2)cc1 | < 0.2 µM
62 | O=C(CCNc1cc(Cl)cc(Cl)c1)c1ccco1 | 30.9 µM
63 | CCOC(=O)c1ccc(-n2[nH]c(-c3ccccc3)cc2=O)cc1 | 8.26 µM
64 | C=CCc1cc(C)ccc1OCC(O)CN1CCN(c2ccccc2)CC1 (stereo not given) | 17 µM
65 | Cc1ccc(S(=O)(=O)N(Cc2ccccc2)Cc2ccco2)cc1 | 10.8 µM
66 | CC(C)Cc1cc(C(=O)Nc2sc3c(c2C#N)CCCC3)no1 | 8.44 µM

Row | Structure (SMILES) | IC50
67 | Cc1cc(NC(=O)COC(=O)C(Nc2ccc(C(F)(F)F)cc2Cl)C(C)C)no1 (stereo not given) | 5.37 µM
68 | O=C1Nc2ccccc2C12OCC(COc1ccc(Cl)cc1)O2 (stereo not given) | 17.4 µM
69 | CCCc1[nH]nc2c1C(c1ccc(OC)c(CSC3=NCCS3)c1)C(C#N)=C(N)O2 (stereo not given) | 69.6 µM
70 | CCS(=O)(=O)n1nc(-c2ccccc2)nc1SCc1ccccc1 | 15.7 µM
71 | Cc1ccc(C)c(S(=O)(=O)C(C#N)c2nc3ccccc3nc2N2CCOCC2)c1 (stereo not given) | 11.6 µM
72 | C=C(C)COc1ccc(-c2n[nH]c(C)c2Oc2ccccc2OC)c(O)c1 | 8.36 µM
73 | COc1ccc(C(=O)C(CN2CCOCC2)c2ccccc2)cc1F (stereo not given) | 17.7 µM
74 | O=C(Nc1ccc(Cl)c(Cl)c1)OCc1cccnc1 | 13.8 µM
75 | Cc1c(-c2nc(N)nc(Nc3ccccc3)n2)oc2ccccc12 | 12.3 µM
76 | O=C(CCc1nc(-c2ccccc2F)no1)Nc1ccc(Oc2ccccc2)cc1 | 9.55 µM
77 | CCCCOc1ccc(S(=O)(=O)N2CCCCCC2)cc1 | 23.8 µM
78 | Cc1cccc(NC(=O)c2cc3n(n2)C(C(F)(F)F)CC(c2ccc4c(c2)OCO4)N3)c1 (stereo not given) | 6.87 µM
79 | Cc1noc(C)c1COC(=O)c1cc(C)n(-c2ccccc2)c1C | 11.5 µM
80 | COc1cccc(-c2cc(C(F)(F)F)nc(N3CCOCC3)n2)c1 | 16.5 µM
81 | CCOc1cc(C)c(Cl)cc1S(=O)(=O)n1nnc2ccccc21 | 11.6 µM
82 | Brc1cccc(C2CC(c3ccccc3)n3nnnc3N2)c1 (stereo not given) | 23.7 µM
83 | N#Cc1c(NC(=O)c2ccc(Br)o2)n(-c2ccccc2)c2nc3ccccc3nc12 | 15.3 µM
84 | COc1ccc(-c2noc(Cc3ccc(Cl)cc3)n2)cc1OC | 75 µM
85 | CCOC(=O)C1=C(N)OC2=C(C(=O)CCC2)C12C(=O)N1c3c(ccc(C)c32)C(C)=CC1(C)C (stereo not given) | 13.8 µM
86 | O=C(CN1CCN(c2nc(-c3ccc(F)cc3)cs2)CC1)NCc1ccc2c(c1)OCO2 | 11.1 µM
87 | CCOC(=O)c1cc2cc(-c3c(C(=O)OCC)oc4cc(O)cc(O)c4c3=O)ccc2o1 | 7.59 µM
88 | Cc1cccc2cc(CN(Cc3ccco3)C(=O)NC3CCCCC3)c(=O)[nH]c12 | 14.9 µM

Row | Structure (SMILES) | IC50
89 | CCCCn1nc(NC(=O)c2cccs2)c2cc3ccccc3nc21 | 8.28 µM
90 | COc1ccccc1N1CCN(C(c2ccccc2Cl)c2nnnn2C(C)(C)C)CC1 (stereo not given) | 27.6 µM
91 | CCOc1ccccc1N1CCN(Cc2ccc(Br)s2)CC1 | 26.6 µM
92 | Cc1ccc(C)c(N2CCN(C(=O)c3cc4sccc4n3C)CC2)c1 | 15.1 µM
93 | Cc1ccc(N(CC(=O)Nc2cccc(C)c2)S(=O)(=O)c2cccc3nonc23)cc1 | 37 µM
94 | CCN(CC)c1ccc(C(=O)Nc2cccc(F)c2)cc1 | 8.06 µM
95 | CCC(Sc1nnnn1-c1ccccc1)C(=O)Nc1nc2ccccc2s1 (stereo not given) | 5.44 µM
96 | COC(=O)c1ccccc1NC(=O)c1ccc2c(c1)OCCO2 | 21.9 µM
97 | Cc1ccc(Nc2nc(CSc3nnnn3-c3ccccc3)cs2)cc1 | 11.5 µM
98 | O=C(c1cc2ccccc2o1)N1CCN(c2ccccc2Cl)CC1 | 9.9 µM
99 | Oc1cccc(Nc2nc(NCC3CCCO3)c3ccccc3n2)c1 (stereo not given) | 4.68 µM
100 | CCCCCSc1nnc(-c2cc(Br)ccc2N)c(=O)[nH]1 | 5.1 µM
101 | OCCn1c(-c2ccc3c(c2)OCO3)csc1=Nc1ccccc1 | 23.5 µM
102 | CCSC(C)CC1C/C(=N/O)c2c(CC)noc2C1 (stereo not given) | 20.7 µM
103 | COc1ccccc1N1CCN(c2nc(C)nc3c2oc2ccccc23)CC1 | 11.4 µM
104 | Cc1ccccc1S(=O)(=O)Cc1ccc(C(=O)N2CCN(c3cccc(C)c3C)CC2)o1 | 30.8 µM
105 | O=C(Nc1ccccc1)Nc1ccc(S(=O)(=O)N2CCCCC2)cc1 | 10.3 µM
106 | Clc1cccc(NCc2nnc(SCc3ccccc3)o2)c1 | 9.57 µM
107 | N#Cc1nc(-c2ccc(OCc3ccccc3)cc2)oc1NCCCN1CCOCC1 | 25.9 µM
108 | CC(C)Cc1cc(C(=O)Nc2cc(Br)ccc2O)no1 | 5.72 µM
109 | CCn1nc(-c2ccccc2)nc2c(=O)n(C)c(=O)nc1-2 | 2.8 µM
110 | COc1cccc(-c2cc(C(=O)N3CC4(C)CC3CC(C)(C)C4)no2)c1 (stereo not given) | 11 µM
